Laboratory results reported in ChEMBL document CHEMBL4196221, “Improved Total Synthesis and Biological Evaluation of Coibamide A Analogues” (J Med Chem, 2018).
Activity calls are given as the source filed them. The rule behind the calls is not given here. Bridge positions count the residues as written; N and C are the ends. Square brackets hold non-standard residues; d marks the D form. Peptide text beside a SMILES is read from it. * marks the point of attachment. NMe2Val = CC(C)[C@@H](C(=O)*)N(C)C; NMeI = CC[C@H](C)[C@H](NC)C(=O)O; NMeT = CN[C@H](C(=O)O)[C@@H](C)O; NMeL = CN[C@@H](CC(C)C)C(=O)O; dHiv = CC(C)[C@@H](O)C(=O)O; NMeA = CN[C@@H](C)C(=O)O; dNMeA = CN[C@H](C)C(=O)O

Columns and labels:
MDA-MB-231 [1] = assay: Growth inhibition of human MDA-MB-231 cells incubated for 72 hrs by MTT assay; type: functional; details: MDA-MB-231, 72 h
Summary of the method: (§1)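 Cells seeded in 96-well plates; after 12 h, fresh medium with a concentration gradient of compound or DMSO vehicle added, then 72 h incubation. MTT added (final 0.5 mg/mL) for 4 h, medium removed, formazan dissolved in DMSO, shaken 2 min, 30 min at 37 °C, absorbance read at 490 nm. Inhibition % = [1 − OD(compound)/OD(control)] × 100; GI50 = 50% reduction versus control; three independent experiments.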

PANC-1 = assay: Growth inhibition of human PANC1 cells incubated for 72 hrs by MTT assay; type: functional; details: PANC-1, 72 h; summary of the method: as §1
A549 = assay: Growth inhibition of human A549 cells incubated for 72 hrs by MTT assay; type: functional; details: A549, 72 h; summary of the method: as §1
MDA-MB-231 [2] = assay: Antitumor activity against human MDA-MB-231 cells xenografted in Balb/c nude mouse assessed as reduction in tumor mass at 0.3 mg/kg, sc dosed every 2 days for total of 11 compound injections; type: functional
Summary of the method: (§2)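 Balb/c nude mice given 1 ×10^7 MDA-MB-231 cells subcutaneously in right flank; at tumor size ∼100 mm3 (L × W × 1/2W), peritumoral subcutaneous injection every 2 days, vehicle equal volume 20% DMSO/80% sterile saline. Tumor size and body weight measured before each injection; after 11 injections mice sacrificed and tumors weighed. n = 7 treated, 4 vehicle; one-way ANOVA.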

Mus musculus [3] = assay: Toxicity in Balb/c nude mouse xenografted with human MDA-MB-231 cells assessed as induction of body weight loss at 0.3 mg/kg, sc dosed every 2 days for total of 11 compound injections; type: organism-based; details: in vivo, 48 h; summary of the method: as §2
MDA-MB-231 [4] = assay: Antitumor activity against human MDA-MB-231 cells xenografted in Balb/c nude mouse assessed as reduction in tumor size at 0.3 mg/kg, sc dosed every 2 days for total of 11 compound injections measured on day 9 onwards; type: functional, organism-based; summary of the method: as §2
Mus musculus [5] = assay: Toxicity in Balb/c nude mouse xenografted with human MDA-MB-231 cells assessed as induction of side effect at 0.3 mg/kg, sc dosed every 2 days for total of 11 compound injections; type: organism-based; details: in vivo, 48 h; summary of the method: as §2

CC[C@H](C)[C@H]1C(=O)N[C@@H](C)C(=O)N(C)[C@@H](CC(C)C)C(=O)N[C@@H](Cc2ccc(OC)cc2)C(=O)N(C)[C@H](C)C(=O)O[C@H](C)[C@@H](N(C)C(=O)[C@H](CC(C)C)N(C)C(=O)[C@H](COC)N(C)C(=O)[C@@H](OC(=O)[C@H](C(C)C)N(C)C)C(C)C)C(=O)N(C)[C@@H](COC)C(=O)N1C
GI50 (MDA-MB-231 [1]): 10800 nM

CC[C@H](C)[C@H]1C(=O)N[C@@H](C)C(=O)N(C)[C@@H](CC(C)C)C(=O)N[C@@H](Cc2ccc(OC)cc2)C(=O)N(C)[C@H](C)C(=O)O[C@H](C)[C@H](N(C)C(=O)[C@H](CC(C)C)N(C)C(=O)[C@@H](COC)N(C)C(=O)[C@@H](OC(=O)[C@H](C(C)C)N(C)C)C(C)C)C(=O)N(C)[C@@H](COC)C(=O)N1C
GI50 (PANC-1): 1910 nM | GI50 (MDA-MB-231 [1]): 2660 nM | GI50 (A549): 2000 nM

CC[C@H](C)[C@H]1C(=O)N[C@@H](C)C(=O)N(C)[C@@H](CC(C)C)C(=O)N[C@@H](Cc2ccc(OC)cc2)C(=O)N(C)[C@H](C)C(=O)O[C@H](C)[C@H](N(C)C(=O)[C@H](CC(C)C)N(C)C(=O)[C@H](CO)N(C)C(=O)[C@H](OC(=O)[C@H](C(C)C)N(C)C)C(C)C)C(=O)N(C)[C@@H](CO)C(=O)N1C
GI50 (PANC-1): 2180 nM | GI50 (MDA-MB-231 [1]): 2060 nM

CC[C@H](C)[C@H]1C(=O)N[C@@H](C)C(=O)N(C)[C@@H](CC(C)C)C(=O)N[C@@H](Cc2ccc(OC)cc2)C(=O)N(C)[C@H](C)C(=O)O[C@H](C)[C@H](N(C)C(=O)[C@H](CC(C)C)N(C)C(=O)[C@H](C)N(C)C(=O)[C@@H](C(C)C)N(C)C(=O)[C@H](C(C)C)N(C)C)C(=O)N(C)[C@@H](C)C(=O)N1C
GI50 (PANC-1): 723 nM | GI50 (MDA-MB-231 [1]): 415 nM | GI50 (A549): 511 nM

CC[C@H](C)[C@H]1C(=O)N[C@@H](C)C(=O)N(C)[C@@H](CC(C)C)C(=O)N[C@@H](Cc2ccc(OC)cc2)C(=O)N(C)[C@H](C)C(=O)O[C@H](C)[C@H](N(C)C(=O)[C@H](CC(C)C)N(C)C(=O)[C@H](COC)N(C)C(=O)[C@@H](OC(=O)[C@H](C(C)C)N(C)C)C(C)C)C(=O)N(C)[C@@H](COC)C(=O)N1C
GI50 (MDA-MB-231 [1]): 545 nM | GI50 (A549): 19 nM

CC[C@H](C)[C@H]1C(=O)N[C@@H](C)C(=O)N(C)[C@@H](CC(C)C)C(=O)N[C@@H](Cc2ccc(OC)cc2)C(=O)N(C)[C@@H](C)C(=O)O[C@H](C)[C@H](N(C)C(=O)[C@H](CC(C)C)N(C)C(=O)[C@H](COC)N(C)C(=O)[C@@H](OC(=O)[C@H](C(C)C)N(C)C)C(C)C)C(=O)N(C)[C@@H](COC)C(=O)N1C
GI50 (MDA-MB-231 [1]): > 16000 nM | GI50 (A549): 22800 nM

CC[C@H](C)[C@H]1C(=O)N[C@@H](C)C(=O)N(C)[C@@H](CC(C)C)C(=O)N[C@@H](Cc2ccc(OC)cc2)C(=O)N(C)[C@H](C)C(=O)O[C@H](C)[C@H](N(C)C(=O)[C@H](CC(C)C)N(C)C(=O)[C@H](COC(C)(C)C)N(C)C(=O)[C@H](OC(=O)[C@H](C(C)C)N(C)C)C(C)C)C(=O)N(C)[C@@H](C)C(=O)N1C
GI50 (PANC-1): 32.9 nM | GI50 (MDA-MB-231 [1]): 5.3 nM | GI50 (A549): 12.4 nM

CC[C@H](C)[C@H]1C(=O)N[C@@H](C)C(=O)N(C)[C@@H](CC(C)C)C(=O)N[C@@H](Cc2ccc(O)cc2)C(=O)N(C)[C@H](C)C(=O)O[C@H](C)[C@H](N(C)C(=O)[C@H](CC(C)C)N(C)C(=O)[C@H](COC)N(C)C(=O)[C@H](OC(=O)[C@H](C(C)C)N(C)C)C(C)C)C(=O)N(C)[C@@H](COC)C(=O)N1C
GI50 (PANC-1): 277 nM | GI50 (MDA-MB-231 [1]): 183 nM | GI50 (A549): 222 nM

CC[C@H](C)[C@H]1C(=O)N[C@@H](C)C(=O)N(C)[C@@H](CC(C)C)C(=O)N[C@@H](Cc2ccc(OC)cc2)C(=O)N(C)[C@H](C)C(=O)O[C@H](C)[C@H](N(C)C(=O)[C@H](CC(C)C)N(C)C(=O)[C@H](COC)N(C)C(=O)[C@H](OC(=O)[C@H](C(C)C)N(C)C)C(C)C)C(=O)N(C)[C@@H](COC)C(=O)N1C
GI50 (PANC-1): 3.1 nM | GI50 (MDA-MB-231 [1]): 5 nM | GI50 (A549): 5.4 nM

CC[C@H](C)[C@H]1C(=O)N[C@@H](C)C(=O)N(C)[C@@H](CC(C)C)C(=O)N[C@@H](Cc2ccc(OC)cc2)C(=O)N(C)[C@H](C)C(=O)O[C@H](C)[C@H](N(C)C(=O)[C@H](CC(C)C)N(C)C(=O)[C@H](C)N(C)C(=O)[C@H](OC(=O)[C@H](C(C)C)N(C)C)C(C)C)C(=O)N(C)[C@@H](C)C(=O)N1C (NMe2Val-[dHiv][NMeA][NMeL][NMeT][NMeA][NMeI]A[NMeL]Y(Me)[dNMeA]; ester 4-C)
fold change (FC) (MDA-MB-231 [2]): 2 | Activity (Mus musculus [3]): Non-Toxic | GI50 (PANC-1): 7 nM | GI50 (MDA-MB-231 [1]): 5.1 nM | GI50 (A549): 7.3 nM | Activity (MDA-MB-231 [4]): Active | Activity (Mus musculus [5]): Non-Toxic

CC[C@H](C)[C@H]1C(=O)N[C@@H](C)C(=O)N(C)[C@@H](CC(C)C)C(=O)N[C@@H](Cc2ccc(OC)cc2)C(=O)N(C)[C@H](C)C(=O)O[C@H](C)[C@H](N(C)C(=O)[C@H](CC(C)C)N(C)C(=O)[C@H](C)N(C)C(=O)[C@H](OC(=O)[C@@H](NC)C(C)C)C(C)C)C(=O)N(C)[C@@H](C)C(=O)N1C
GI50 (PANC-1): 204 nM | GI50 (MDA-MB-231 [1]): 236 nM | GI50 (A549): 360 nM

CC[C@H](C)[C@H]1C(=O)N[C@@H](C)C(=O)N(C)[C@@H](CC(C)C)C(=O)N[C@@H](Cc2ccc(OC)cc2)C(=O)N(C)[C@H](C)C(=O)O[C@H](C)[C@H](N(C)C(=O)[C@H](CC(C)C)N(C)C(=O)[C@H](CCCCNC(=O)OC(C)(C)C)N(C)C(=O)[C@H](OC(=O)[C@H](C(C)C)N(C)C)C(C)C)C(=O)N(C)[C@@H](C)C(=O)N1C
GI50 (PANC-1): 124 nM | GI50 (MDA-MB-231 [1]): 61.6 nM | GI50 (A549): 81.7 nM

CC[C@H](C)[C@H]1C(=O)N[C@@H](C)C(=O)N(C)[C@@H](CC(C)C)C(=O)N[C@@H](Cc2ccc(OC)cc2)C(=O)N(C)[C@H](C)C(=O)O[C@H](C)[C@H](N(C)C(=O)[C@H](CC(C)C)N(C)C(=O)[C@H](COC)N(C)C(=O)[C@H](NC(=O)[C@H](C(C)C)N(C)C)C(C)C)C(=O)N(C)[C@@H](COC)C(=O)N1C
GI50 (PANC-1): 601 nM | GI50 (MDA-MB-231 [1]): 450 nM | GI50 (A549): 473 nM

CCCCCCCCCC(=O)N(C)[C@@H](CC(C)C)C(=O)N(C)[C@@H]1C(=O)N(C)[C@@H](C)C(=O)N(C)[C@@H]([C@@H](C)CC)C(=O)N[C@@H](C)C(=O)N(C)[C@@H](CC(C)C)C(=O)N[C@@H](Cc2ccc(OC)cc2)C(=O)N(C)[C@H](C)C(=O)O[C@@H]1C
GI50 (PANC-1): 828 nM | GI50 (MDA-MB-231 [1]): 470 nM | GI50 (A549): 733 nM

CC[C@H](C)[C@H]1C(=O)N[C@@H](C)C(=O)N(C)[C@@H](CC(C)C)C(=O)N[C@@H](Cc2ccc(OC)cc2)C(=O)N(C)[C@H](C)C(=O)O[C@H](C)[C@H](N(C)C(=O)[C@H](CC(C)C)N(C)C(=O)[C@H](CO)N(C)C(=O)[C@H](OC(=O)[C@H](C(C)C)N(C)C)C(C)C)C(=O)N(C)[C@@H](COC(C)(C)C)C(=O)N1C
GI50 (PANC-1): 46.3 nM | GI50 (MDA-MB-231 [1]): 20.8 nM | GI50 (A549): 194 nM

CC[C@H](C)[C@H]1C(=O)N[C@@H](C)C(=O)N(C)[C@@H](CC(C)C)C(=O)N[C@@H](Cc2ccc(OC)cc2)C(=O)N(C)[C@H](C)C(=O)O[C@H](C)[C@H](N(C)C(=O)[C@H](CC(C)C)NC)C(=O)N(C)[C@@H](C)C(=O)N1C
GI50 (MDA-MB-231 [1]): > 16000 nM

CC[C@H](C)[C@H]1C(=O)N[C@@H](C)C(=O)N(C)[C@@H](CC(C)C)C(=O)N[C@@H](Cc2ccc(OC)cc2)C(=O)N(C)[C@H](C)C(=O)O[C@H](C)[C@H](N(C)C(=O)[C@H](CC(C)C)N(C)C(=O)[C@H](C)N(C)C(=O)[C@H](OC(=O)[C@H](C(C)C)N(C)C(=O)CCN)C(C)C)C(=O)N(C)[C@@H](C)C(=O)N1C
GI50 (MDA-MB-231 [1]): > 16000 nM

CC[C@H](C)[C@H]1C(=O)N[C@@H](C)C(=O)N(C)[C@@H](CC(C)C)C(=O)N[C@@H](Cc2ccc(OC)cc2)C(=O)N(C)[C@H](C)C(=O)O[C@H](C)[C@H](N(C)C(=O)[C@H](CC(C)C)N(C)C(=O)[C@H](C)N(C)C(=O)[C@H](OC(=O)[C@H](C(C)C)N(C)C(=O)CCNC(=O)OC(C)(C)C)C(C)C)C(=O)N(C)[C@@H](C)C(=O)N1C
GI50 (PANC-1): 415 nM | GI50 (MDA-MB-231 [1]): 239 nM | GI50 (A549): 443 nM

CC[C@H](C)[C@H]1C(=O)N[C@@H](C)C(=O)N(C)[C@@H](CC(C)C)C(=O)N[C@@H](Cc2ccc(OC)cc2)C(=O)N(C)[C@@H](C)C(=O)O[C@H](C)[C@H](N(C)C(=O)[C@H](CC(C)C)N(C)C(=O)[C@H](COC)N(C)C(=O)[C@H](OC(=O)[C@H](C(C)C)N(C)C)C(C)C)C(=O)N(C)[C@@H](COC)C(=O)N1C
GI50 (PANC-1): 12400 nM | GI50 (MDA-MB-231 [1]): 7520 nM | GI50 (A549): 20100 nM
